Assay results from different studies.
Compare with care: the assays were run in different laboratories.
Cell line: MDA-MB-231
Read-out: cell growth or viability

SMILES | method | tested at | time | endpoint | value
COc1cccc(NC(=O)Nc2ccc(Oc3nc4ccccc4n4cnnc34)cc2)c1 | MTT | 3.125 µM | 24 h | viability | 91.5%
O=C(NN=Cc1ccc(Br)cc1)C1CC(=O)N(c2ccc(F)cc2F)C1 (stereo not shown) | MTT |  | 72 h | EC50 | 22.6 µM
C[C@H](N)C(=O)Nc1ccccc1/N=c1\cc(-c2ccc3c(c2)OCCO3)oc2c(N)cccc12 | CCK-8 | 1 µM |  | inhibition | -1.6%
COc1ccc(-c2nn(-c3ccccc3)cc2C=Nc2c(N)nc(S)nc2O)cc1 |  |  | 48 h | CC50 | > 20 µM
O=C(Nc1ccc(Oc2nc3ccccc3n3cnnc23)cc1)Nc1cccc(Cl)c1 | MTT | 3.125 µM | 24 h | viability | 100%
Nc1nc(S)nc(O)c1N=Cc1cn(-c2ccccc2)nc1-c1ccccc1 |  |  | 48 h | CC50 | > 20 µM
O=C(Nc1ccccc1)Nc1ccc(Oc2nc3ccccc3n3cnnc23)cc1 | MTT | 50 µM | 24 h | viability | 59.2%
CCNc1nc2ccc(-c3c/c(=N\c4ccccc4NC(=O)CCN)c4ccccc4o3)cc2o1 | CCK-8 | 1 µM |  | inhibition | 54.2%
O=C(NN=Cc1ccc(Cl)cc1)C1CC(=O)N(c2ccc(F)cc2F)C1 (stereo not shown) | MTT |  | 72 h | EC50 | 29.9 µM
COCCC(=O)Nc1ccccc1/N=c1\cc(-c2ccc3c(c2)OCO3)oc2ccccc12 | CCK-8 | 1 µM |  | inhibition | 8.73%
CCN(N=Cc1ccc(Br)cc1)C(=O)C1CC(=O)N(c2ccc(F)cc2F)C1 (stereo not shown) | MTT |  | 72 h | EC50 | 32.9 µM
COc1ccc2/c(=N/c3ccccc3NC(=O)[C@@H](N)C(C)(C)C)cc(-c3ccc4c(c3)OCO4)oc2c1 | CCK-8 | 1 µM |  | inhibition | 7.49%
O=C(Nc1ccc(Cl)cc1)Nc1ccc(Oc2nc3ccccc3n3cnnc23)cc1 | MTT | 100 µM | 24 h | viability | 46.6%
